According to ChEMBL document CHEMBL3108672, “Structure-activity relationship of adenosine 5'-diphosphoribose at the transient receptor potential melastatin 2 (TRPM2) channel: rational design of antagonists” (J Med Chem, 2013):
Active and inactive are the calls of the source. No cut-off for these calls is given here.

Assays:
[1] = target: T1, Transient receptor potential cation channel subfamily M member 2 (Homo sapiens, UniProt O94759); test: Inhibition of TRPM2 (unknown origin)
[2] = target: T1, Transient receptor potential cation channel subfamily M member 2; test: Antagonist activity at human TRPM2 expressed in HEK293 cells assessed as inhibition of ADPR-induced maximum outward potassium current at 100 uM at +15 mV by whole-cell patch-clamp electrophysiology; format: cell-based
Procedure, shortened: (§1)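 Stable clonal HEK293 line expressing human TRPM2 (with EGFP, G418-selected). Whole-cell patch clamp at room temperature; bath had 140 mM NMDG, 1 mM Ca2+, pH 7.4; KCl/EGTA pipet solution held 200 nM free Ca2+. Channel was activated by 100 μM ADPR in the pipet, and analogue was added to the same pipet solution. Read-out: maximum outward current at +15 mV from repeated ramps every 5 s over 450 s.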

[3] = target: T1, Transient receptor potential cation channel subfamily M member 2; test: Antagonist activity at human TRPM2 expressed in HEK293 cells assessed as inhibition of ADPR-induced maximum outward potassium current at +15 mV by whole-cell patch-clamp electrophysiology; format: cell-based; procedure, shortened: as §1
[4] = target: T1, Transient receptor potential cation channel subfamily M member 2; test: Activation of TRPM2 (unknown origin)
Procedure, shortened: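 Whole-cell patch clamp at room temperature on a HEK293 clone stably expressing human TRPM2 with EGFP (G418-selected). Bath solution: 140 mM NMDG, 5 mM KCl, 3.3 mM MgCl₂, 1 mM CaCl₂, HEPES pH 7.4. KCl pipet solution with free Ca²⁺ buffered to 200 nM by EGTA, plus 100 μM ADPR. Cells held at −50 mV with 140 ms ramps from −85 mV every 5 s for 450 s. Read-out was the maximum outward current at +15 mV.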

[5] = target: T1, Transient receptor potential cation channel subfamily M member 2; test: Antagonist activity at human TRPM2 expressed in HEK293 cells assessed as inhibition of ADPR-induced maximum outward potassium current at 900 uM at +15 mV by whole-cell patch-clamp electrophysiology; format: cell-based; procedure, shortened: as §1
[6] = target: T1, Transient receptor potential cation channel subfamily M member 2; test: Inhibition of human recombinant TRPM2
[7] = target: T1, Transient receptor potential cation channel subfamily M member 2; test: Inhibition of human TRPM2 expressed in HEK293 cells assessed as inhibition of H2O2-induced intracellular calcium level by patch clamp technique; format: cell-based
[8] = target: T1, Transient receptor potential cation channel subfamily M member 2; test: Inhibition of human TRPM2 expressed in HEK293 cells assessed as inhibition of ADP-ribose-induced current by patch clamp electrophysiology; format: cell-based
Procedure, shortened: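 Whole-cell patch clamp of a stable HEK293 clone co-expressing human TRPM2 and EGFP (G418-selected), at room temperature. Bath: 140 mM NMDG, 1 mM Ca²⁺, pH 7.4. Pipette: KCl-based with 200 nM free Ca²⁺ and 100 μM ADPR, with analogue added to it (0.1% DMSO for lipophilic ones). Voltage ramps from −85 mV every 5 s for 450 s. Maximum outward current at +15 mV is normalised to the ADPR control and fitted to a logistic curve for IC50.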

[9] = target: T1, Transient receptor potential cation channel subfamily M member 2; test: Inhibition of TRPM2 (unknown origin) expressed in HEK293 cells assessed as inhibition of ADP-ribose-induced current by patch clamp technique; format: cell-based
[10] = target: T1, Transient receptor potential cation channel subfamily M member 2; test: Partial antagonist activity at TRPM2 in human polymorphonuclear neutrophils assessed as reduction in fMLP-induced chemotaxis at 100 uM preincubated for 15 mins followed by fMLP-challenge by microscopic analysis
Procedure, shortened: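 Primary human PMN at 3 × 10^6/mL, in Ca2+ buffer with 10% autologous plasma, were held 15 min at room temperature with 100 μM analogue in fibronectin-coated microfluidic chemotaxis slides. A 0→50 nM fMLP gradient was applied, and bright-field images were taken every 30 s for 1 h. Cells were tracked manually; read-out was displacement along the gradient.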

[11] = target: T1, Transient receptor potential cation channel subfamily M member 2; test: Partial antagonist activity at TRPM2 in human polymorphonuclear neutrophils assessed as reduction in A5 peptide-induced intracellular calcium accumulation at 100 uM preincubated for 15 mins followed by A5 peptide-challenge by fluorescence microscopic analysis relative to control; format: cell-based; design: scale not given: the % may be the effect or the level left
Procedure, shortened: (§2)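 Primary human PMN were used within 6 h of blood donation, loaded with 4 μM Fura-2/AM for 30 min at 37 °C, and plated on fibronectin/BSA-coated coverslips. Cells were preincubated 15 min at ambient temperature with 10 mM ascorbate plus 100 μM analogue. About 70 s into recording they were stimulated with 1 μM fMLP or 10 μM A5 peptide. Read-out: ratiometric Ca2+ imaging, single-cell traces synchronized to the first peak.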

[12] = target: T1, Transient receptor potential cation channel subfamily M member 2; test: Partial antagonist activity at TRPM2 in human polymorphonuclear neutrophils assessed as reduction in fMLP-induced intracellular calcium accumulation at 100 uM preincubated for 15 mins followed by fMLP-challenge by fluorescence microscopic analysis relative to control; format: cell-based; design: scale not given: the % may be the effect or the level left; procedure, shortened: as §2
[13] = target: T1, Transient receptor potential cation channel subfamily M member 2; test: Antagonist activity at human TRPM2 expressed in HEK293 cells assessed as partial inhibition of ADPR-induced maximum outward potassium current at +15 mV by whole-cell patch-clamp electrophysiology; format: cell-based; procedure, shortened: as §1

T1 sequence (O94759 whole entry): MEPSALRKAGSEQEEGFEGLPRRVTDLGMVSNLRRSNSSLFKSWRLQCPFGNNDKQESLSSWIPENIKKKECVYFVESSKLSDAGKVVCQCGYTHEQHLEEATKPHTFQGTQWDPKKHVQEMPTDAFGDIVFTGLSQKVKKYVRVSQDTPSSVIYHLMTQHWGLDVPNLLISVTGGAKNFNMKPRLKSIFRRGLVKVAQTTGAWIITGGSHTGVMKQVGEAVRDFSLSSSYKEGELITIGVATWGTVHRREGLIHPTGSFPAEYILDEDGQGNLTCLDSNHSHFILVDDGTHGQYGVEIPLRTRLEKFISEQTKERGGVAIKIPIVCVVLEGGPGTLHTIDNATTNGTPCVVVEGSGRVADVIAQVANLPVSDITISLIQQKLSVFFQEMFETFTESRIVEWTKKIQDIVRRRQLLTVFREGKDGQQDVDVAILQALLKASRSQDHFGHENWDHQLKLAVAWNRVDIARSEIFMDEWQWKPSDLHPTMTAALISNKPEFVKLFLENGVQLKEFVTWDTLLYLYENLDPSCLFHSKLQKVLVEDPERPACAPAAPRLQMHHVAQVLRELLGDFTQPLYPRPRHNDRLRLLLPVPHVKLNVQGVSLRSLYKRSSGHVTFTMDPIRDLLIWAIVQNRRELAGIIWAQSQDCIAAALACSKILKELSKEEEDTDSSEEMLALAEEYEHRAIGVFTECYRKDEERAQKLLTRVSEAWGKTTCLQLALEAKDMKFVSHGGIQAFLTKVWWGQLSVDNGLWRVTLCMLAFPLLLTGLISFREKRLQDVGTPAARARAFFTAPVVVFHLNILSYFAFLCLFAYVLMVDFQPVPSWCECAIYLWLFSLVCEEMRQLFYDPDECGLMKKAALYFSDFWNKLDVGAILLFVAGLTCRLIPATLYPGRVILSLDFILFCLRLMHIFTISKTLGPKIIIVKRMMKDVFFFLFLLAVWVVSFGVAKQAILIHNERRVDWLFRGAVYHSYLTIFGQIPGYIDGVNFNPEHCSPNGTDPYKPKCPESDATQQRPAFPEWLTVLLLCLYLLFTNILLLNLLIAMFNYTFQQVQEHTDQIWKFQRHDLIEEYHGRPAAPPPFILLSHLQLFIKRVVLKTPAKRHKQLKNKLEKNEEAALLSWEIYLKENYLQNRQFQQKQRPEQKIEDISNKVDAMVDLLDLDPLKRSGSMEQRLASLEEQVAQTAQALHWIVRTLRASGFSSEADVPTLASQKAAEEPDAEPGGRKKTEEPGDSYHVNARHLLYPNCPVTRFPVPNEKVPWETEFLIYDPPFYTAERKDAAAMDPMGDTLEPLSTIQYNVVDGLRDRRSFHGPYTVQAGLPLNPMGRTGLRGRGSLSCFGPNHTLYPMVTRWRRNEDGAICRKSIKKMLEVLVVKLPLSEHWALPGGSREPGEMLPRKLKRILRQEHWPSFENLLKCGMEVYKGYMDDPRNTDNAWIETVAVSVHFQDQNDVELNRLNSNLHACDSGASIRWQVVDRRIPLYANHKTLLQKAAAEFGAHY

Compound `Clc1ccccc1C(c1ccccc1)(c1ccccc1)n1ccnc1` [CLOTRIMAZOLE] has an IC50 [1] of less than 3 µM.
In the case of `CCCCNc1c(NC[C@H]2O[C@@H](n3cnc4c(N)ncnc43)[C@H](O)[C@@H]2O)c(=O)c1=O`, the inhibition [2] is reported as “inactive”.
In the case of `Nc1ncnc2c1ncn2CCCCOP(=O)(O)OP(=O)(O)OC[C@H]1OC(O)[C@H](O)[C@@H]1O` (stereo not given in full), the inhibition [2] is reported as “inactive”.
`Nc1ncnc2c1nc(N)n2[C@@H]1O[C@H](COP(=O)(O)OP(=O)(O)OC[C@H]2OC(O)[C@H](O)[C@@H]2O)[C@@H](O)[C@H]1O` (stereo not given in full) was tested, and the IC50 ([3]; hek293) was “Not Active”.
For `Nc1ncnc2c1ncn2[C@@H]1O[C@H](COP(=O)(O)OP(=O)(O)OC[C@H]2OC(O)[C@H](O)[C@@H]2O)[C@@H](O)[C@H]1O` (stereo not given in full), the EC50 [4] was 100 µM.
For `Nc1ncnc2c1ncn2[C@@H]1O[C@H](COP(=O)(O)O)[C@@H](O)[C@H]1O` [ADENOSINE PHOSPHATE], the IC50 [1] was 70 µM and the inhibition [5] was “inactive”.
For `Nc1ncnc2c1nc(-c1ccccc1)n2[C@@H]1O[C@H](Cn2cc(COC[C@H]3OC(O)[C@H](O)[C@@H]3O)nn2)[C@@H](O)[C@H]1O` (stereo not given in full), the inhibition [2] was “inactive”.
`CCCCCCNc1c(NC[C@H]2O[C@@H](n3cnc4c(N)ncnc43)[C@H](O)[C@@H]2O)c(=O)c1=O` was tested, and the inhibition [2] was “inactive”.
Work on `O=C(O)c1cccnc1Nc1cccc(C(F)(F)F)c1` [NIFLUMIC ACID] yielded an IC50 [6] of 149 µM.
For `Nc1ncnc2c1cc(Br)n2[C@@H]1O[C@H](COP(=O)(O)OP(=O)(O)OC[C@H]2OC(O)[C@H](O)[C@@H]2O)[C@@H](O)[C@H]1O` (stereo not given in full), the IC50 ([3]; hek293) was “Not Active”.
For `Nc1ncnc2c1ncn2[C@@H]1O[C@H](COP(=O)(O)OP(=O)(O)OP(=O)(O)OC[C@H]2OC(O)[C@H](O)[C@@H]2O)[C@@H](O)[C@H]1O` (stereo not given in full), the inhibition [5] was “inactive”.
In the case of `O=c1[nH]cnc2c1ccn2[C@@H]1O[C@H](COP(=O)(O)OP(=O)(O)OC[C@H]2OC(O)[C@H](O)[C@@H]2O)[C@@H](O)[C@H]1O` (stereo not given in full), the IC50 ([3]; hek293) is reported as “Not Active”.
For `Nc1ncnc2c1nc(-c1ccccc1)n2[C@H]1C[C@H](O)[C@@H](COP(=O)(O)OP(=O)(O)OC[C@H]2OC(O)[C@H](O)[C@@H]2O)O1` (stereo not given in full), the IC50 ([3]; read-out: IC50) was 3 µM and the inhibition [5] was “Active”.
`Nc1ncnc2c1nc(-c1ccsc1)n2[C@@H]1O[C@H](COP(=O)(O)OP(=O)(O)OC[C@H]2OC(O)[C@H](O)[C@@H]2O)[C@@H](O)[C@H]1O` (stereo not given in full) was tested, and the IC50 ([3]; read-out: IC50) was 51 µM.
For `Nc1ncnc2c1ncn2[C@@H]1O[C@H](CNc2c(NC[C@H]3O[C@@H](O)[C@H](O)[C@@H]3O)c(=O)c2=O)[C@@H](O)[C@H]1O`, the inhibition [2] was “inactive”.
For `CCCCCc1ccc(/C=C/C(=O)Nc2ccccc2C(=O)O)cc1`, the IC50 [7] was 1.7 µM.
`Clc1ccc(COC(Cn2ccnc2)c2ccc(Cl)cc2Cl)cc1` (stereo not given) [ECONAZOLE] showed an IC50 [1] of less than 3 µM.
`Cc1cccc(Nc2ccccc2C(=O)O)c1C` [MEFENAMIC ACID] gave an IC50 [6] of 124 µM.
`Nc1ncnc2c1nc(Br)n2[C@@H]1O[C@H](COP(=O)(O)OP(=O)(O)OC[C@H]2OC(O)[C@H](O)[C@@H]2O)[C@@H](O)[C@H]1O` (stereo not given in full) gave an IC50 ([3]; read-out: IC50) of 300 µM.
`Nc1ncnc2c1ncn2[C@@H]1O[C@H](COP(=O)(O)OP(=O)(O)O)[C@@H](O)[C@H]1O` was tested, and the inhibition [5] was “inactive”.
For `Nc1ncnc2c1ncn2[C@@H]1O[C@H](CNc2c(NC3CCCC3)c(=O)c2=O)[C@@H](O)[C@H]1O`, the inhibition [2] was “inactive”.
`Cc1cccc(Nc2ccccc2C(=O)O)c1` showed an IC50 [8] of 76 µM.
In the case of COPPER, the IC50 [9] is reported as 2.6 µM.
`CC(=O)c1cccc(-c2nc3c(N)ncnc3n2[C@@H]2O[C@H](COP(=O)(O)OP(=O)(O)OC[C@H]3OC(O)[C@H](O)[C@@H]3O)[C@@H](O)[C@H]2O)c1` (stereo not given in full) was tested, and the IC50 ([3]; read-out: IC50) was 49 µM.
With `Nc1ncnc2c1nc(-c1ccccc1)n2[C@@H]1O[C@H](COP(=O)(O)OP(=O)(O)OC[C@H]2OC(O)[C@H](O)[C@@H]2O)[C@@H](O)[C@H]1O` (stereo not given in full) the Activity [10] was “Active”, the IC50 ([3]; read-out: IC50) was 11 µM and the Activity [11] was 31.4%. The Activity [12] was 31.8%.
For `O=c1[nH]cnc2c1ncn2[C@@H]1O[C@H](COP(=O)(O)OP(=O)(O)OC[C@H]2OC(O)[C@H](O)[C@@H]2O)[C@@H](O)[C@H]1O` (stereo not given in full), the IC50 ([3]; hek293) was “Not Active”.
`Nc1ncnc2c1nc(Cl)n2[C@@H]1O[C@H](COP(=O)(O)O)[C@@H](O)[C@H]1O` was tested, and the IC50 ([3]; hek293) was “Not Active” and the inhibition [5] was “inactive”.
With `Nc1ncnc2c1nc(-c1ccc(CC(N)C(=O)O)cc1)n2[C@@H]1O[C@H](COP(=O)(O)O)[C@@H](O)[C@H]1O` (stereo not given in full) the inhibition [2] was “inactive”.
Work on `Nc1ncnc2c1ncn2[C@@H]1O[C@H](COP(=O)(O)OP(=O)(O)OC2CCCC2)[C@@H](O)[C@H]1O` yielded an IC50 [13] of less than 900 µM.
With `O=C(O)c1ccccc1Nc1cccc(C(F)(F)F)c1` [FLUFENAMIC ACID] the IC50 [6] was 70 µM.
`Nc1nc(F)nc2c1ncn2[C@@H]1O[C@H](COP(=O)(O)OP(=O)(O)OC[C@H]2OC(O)[C@H](O)[C@@H]2O)[C@@H](O)[C@H]1O` (stereo not given in full) was tested, and the IC50 ([3]; hek293) was “Not Active”.
With `COc1ncnc2c1ncn2[C@@H]1O[C@H](COP(=O)(O)OP(=O)(O)OC[C@H]2OC(O)[C@H](O)[C@@H]2O)[C@@H](O)[C@H]1O` (stereo not given in full) the IC50 ([3]; hek293) was “Not Active”.
With `Nc1ncnc2c1nc(-c1ccccc1)n2[C@@H]1O[C@H](COP(=O)(O)OP(=O)(O)OC2CCCC2)[C@@H](O)[C@H]1O` the IC50 ([3]; read-out: IC50) was 15 µM and the inhibition [2] was “Active”.
